Experimental data gathered from unrelated publications.
Lines come from different studies, so protocols differ.
SLC22A1: Solute carrier family 22 member 1 (SLC22A1, Homo sapiens, UniProt O15245)

The IC50 of `CN(CCC(=O)O)C(=O)c1ccc2c(c1)CC[C@@H]1[C@@H]2CC[C@]2(C)C(c3cncc(F)c3)=CC[C@@H]12` is reported as over 30 µM (UDP-glucuronosyltransferase 2B4 (UGT2B4, Homo sapiens, UniProt P06133); enzyme activity, inhibitor).
The inhibition of `O=C(O)CSc1nnc(Br)n1-c1ccc(C2CC2)c2ccccc12` is reported as 58% (SLC22A1; transporter uptake, inhibitor; MDCK-II; 30 µM, 5 min).
`CCCCOC(=O)N1CCN(C(=O)[C@H](CP(=O)(O)O)NC(=O)c2cc(N3CC[C@H](OC)C3)nc(-c3ccccc3)n2)CC1` has a concentration of 2.1 ng/mL (human, plasma; subcutaneous, 16 mg, 24 h, single dose).
With `C=CCn1c(=O)c2cnc(Nc3ccc(N4CCN(C)CC4)cc3)nc2n1-c1cccc(C(C)(C)O)n1` the concentration was 300 nM (human, plasma; oral, 200 mg, 8 h, single dose).
`COc1cc(OC)c2c(=O)cc(-c3ccc(N(C)C)cc3)oc2c1` gave a CC50 of over 200 µM (HS27; cell growth or viability, MTT; 24 h).
The inhibition of `C=C[C@H]1C[N@@]2CC[C@H]1C[C@@H]2[C@@H](O)c1ccnc2ccc(OC)cc12` is reported as 77% (SLC22A1; transporter uptake, inhibitor; MDCK-II; 100 µM, 5 min).
With `COc1cc(OC)c2c(=O)cc(-c3ccc(Br)cc3)oc2c1-c1c(OC)cc(OC)c2c(=O)cc(-c3ccc(Br)cc3)oc12` the CC50 was over 200 µM (HS27; cell growth or viability, MTT; 24 h).
The cell death of `CC(C)CN1C[C@H]2CC[C@@H]3[C@]4(C)COC(C)(C)O[C@@H]4CC[C@@]3(C)[C@@H]2C[C@@H]1C1=CCOC1=O` is reported as -4.1% (MRC5; cell growth or viability, ATP luminescence; 25 µM, 72 h).
`COc1cc(C)c(-c2c(C)cc(OC)c3c(=O)cc(-c4ccccc4Br)oc23)c2oc(-c3ccccc3Br)cc(=O)c12` has a CC50 of over 200 µM (HS27; cell growth or viability, MTT; 24 h).
The cell death of `COc1ccc(CN2C[C@H]3CC[C@@H]4[C@](C)(CO)[C@H](O)CC[C@@]4(C)[C@@H]3C[C@@H]2C2=CCOC2=O)cc1` is reported as -1.8% (MRC5; cell growth or viability, ATP luminescence; 25 µM, 72 h).
`COc1ccc(-c2cc(=O)c3c(OC)cc(OC)cc3o2)cc1` gave a CC50 of over 200 µM (HS27; cell growth or viability, MTT; 24 h).
`CC(=O)OC[C@@]1(C)[C@H]2CC[C@@H]3CN(CC(C)C)[C@@H](C4=CCOC4=O)C[C@H]3[C@]2(C)CC[C@H]1OC(C)=O` has a cell death of 20.7% (MRC5; cell growth or viability, ATP luminescence; 25 µM, 72 h).
